Results taken from ChEMBL document CHEMBL4190210, “Derivatives of the Lignan 7'-Hydroxymatairesinol with Antioxidant Properties and Enhanced Lipophilicity” (J Nat Prod, 2017).

Columns and labels:
[1] = Lipophilicity, log Kw of the compound by reversed-phase UHPLC analysis; type: physicochemical; conditions: water/acetonitrile
Outline: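 Binary elution with water and acetonitrile, each containing 0.1% formic acid. Detection by UV at 254 nm and by negative/positive ESIMS selected ion monitoring.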

[2] = Antioxidant activity assessed as DPPH radical scavenging activity at test compound/DPPH volume ratio 1:1 after 1 hr by UV-spectrophotometric method; type: functional
Outline: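 DPPH 200 µM in methanol. Antioxidant stocks were 1 mM in methanol, diluted to 2–200 µM. The reaction was started by adding 1 mL DPPH solution to 1 mL antioxidant solution (1:1). Samples were incubated 1 h, an interval chosen from a time-course study.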

[3] = Antioxidant activity assessed as DPPH radical scavenging activity at test compound/DPPH volume ratio 3:1 incubated under dark condition for 30 mins by spectrophotometric method; type: functional
[4] = Lipophilicity, log P of the compound; type: physicochemical; conditions: octanol/water

With `CCCCCCCC(=O)O[C@@H](c1ccc(O)c(OC)c1)[C@H]1COC(=O)[C@@H]1Cc1ccc(O)c(OC)c1` the logKw [1] was 3.12.

Compound `Cc1c(C)c2c(c(C)c1O)CC[C@@](C)(CCC[C@H](C)CCC[C@H](C)CCCC(C)C)O2` (racemic) [ALPHA-TOCOPHEROL] has an IC50 [2] of 23.5 µM.

`CCCCCCCCCCCCCCCCCC(=O)O[C@@H](c1ccc(O)c(OC)c1)[C@H]1COC(=O)[C@@H]1Cc1ccc(O)c(OC)c1` showed a logKw [1] of 5.5.

Compound `COc1cc(C[C@H]2C(=O)OC[C@@H]2[C@H](O)c2ccc(O)c(OC)c2)ccc1O` [HYDROXYMATAIRESINOL] has a logKw [1] of 1.49 and an IC50 [2] of 20 µM.

With `O=C1O[C@H]([C@@H](O)CO)C(O)=C1O` [ASCORBIC ACID] the IC50 [3] was 12.6 µM and the IC50 [2] was 20.3 µM.

With `CCCCCCCCCCCC(=O)OC(c1ccc(O)c(OC)c1)[C@H]1COC(=O)[C@@H]1Cc1ccc(O)c(OC)c1` (stereo partly specified) the IC50 [2] was 24.5 µM.

Compound `CCCCCCCCOC(=O)c1cc(O)c(O)c(O)c1` [OCTYL_GALLATE] has a logP [4] of 4.1.

For `CCCCCCCCCCCC(=O)O[C@H](c1ccc(O)c(OC)c1)[C@H]1COC(=O)[C@@H]1Cc1ccc(O)c(OC)c1`, the logKw [1] was 3.63.

`CCCCCCCCCCCC(=O)O[C@@H](c1ccc(O)c(OC)c1)[C@H]1COC(=O)[C@@H]1Cc1ccc(O)c(OC)c1` showed a logKw [1] of 3.68.

In the case of `CCCCCCCCCCCCCCCCCC(=O)O[C@H](c1ccc(O)c(OC)c1)[C@H]1COC(=O)[C@@H]1Cc1ccc(O)c(OC)c1`, the logKw [1] is reported as 5.43.

`CCCCCCCC(=O)O[C@H](c1ccc(O)c(OC)c1)[C@H]1COC(=O)[C@@H]1Cc1ccc(O)c(OC)c1` showed a logKw [1] of 3.06.

`Cc1cc(C(C)(C)C)c(O)c(C(C)(C)C)c1` [BUTYLATED HYDROXYTOLUENE] gave an IC50 [2] of 34 µM.

Compound `CCCCCCCCCCCCCCCCCC(=O)OC(c1ccc(O)c(OC)c1)[C@H]1COC(=O)[C@@H]1Cc1ccc(O)c(OC)c1` (stereo partly specified) has an IC50 [2] of 25.2 µM.

Work on `CCCCCCCC(=O)OC(c1ccc(O)c(OC)c1)[C@H]1COC(=O)[C@@H]1Cc1ccc(O)c(OC)c1` (stereo partly specified) yielded an IC50 [2] of 24.1 µM.
